For three compounds, IC50 results are on record in ChEMBL document CHEMBL1134465, “Synthesis and evaluation of pteroic acid-conjugated nitroheterocyclic phosphoramidates as folate receptor-targeted alkylating agents” (J Med Chem, 2001).

In one assay the test system is MIA PaCa-2. Description: In vitro growth inhibition of human tumor cell line, PACA2. It counts as functional, cell-based. In short, it runs like this: (§1)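 Cells were seeded and grown 24 h at 37 °C in McCoy's 5A medium with 10% heat-inactivated FBS, penicillin 100 U/mL and streptomycin 100 μg/mL. Drug from DMSO stock was added in the same medium, with final DMSO <1%. Five serial 10-fold dilutions were tested, top final concentration 100 μg/mL.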

The next assay has as its system PC-3. Description: In vitro growth inhibition of human tumor cell line, PC3. It is filed as functional, cell-based. A digest of the protocol: as §1
For assay [1], the system named is A498. Description: In vitro growth inhibition of human kidney carcinoma cell line, A498 with low levels of folate receptors. It counts as functional, cell-based. A digest of the protocol: as §1
Another assay deals with UMUC3. Description: In vitro growth inhibition of human tumor cell line, UMUC3. It counts as functional, cell-based. In short, it runs like this: as §1
For the next assay, the system named is HT-29. As to the kind of experiment: In vitro growth inhibition of human tumor cell line, HT-29. It is filed as functional, cell-based. A digest of the protocol:
as §1

For assay [2], the system named is A549. As to the kind of experiment: In vitro growth inhibition of human lung carcinoma cell line, A549 with low levels of folate receptors. It counts as functional, cell-based. In short, it runs like this:
as §1

The nature of assay [3]: In vitro growth inhibition of human breast adrenocarcinoma cell line, MDA-231 with over expressed folate receptors. It is filed as functional. The following applies: MDA-MB-231. In short, it runs like this:
as §1

Assay [4] in a line: In vitro growth inhibition of human breast adrenocarcinoma cell line, MDA-231 with over-expressed folate receptors. It counts as functional. The note with it: MDA-MB-231. A digest of the protocol: as §1
Assay [5] deals with A549. As to the kind of experiment: In vitro growth inhibition of human lung carcinoma cell line, A549 with low levels of folate receptors in folate deficient medium. It counts as functional, cell-based. A digest of the protocol:
(§2)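 Cells were incubated with drug for 72 h in folate-deficient medium. Drug from DMSO stock was added with final DMSO <1%. Five serial 10-fold dilutions were tested, top final concentration 100 μg/mL. Viable cells were estimated by MTT and IC50 was derived.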

Assay [6] is described as follows: In vitro growth inhibition of human breast adrenocarcinoma cell line, MDA-231 with over-expressed folate receptors in folate deficient medium. The following applies: MDA-MB-231. It counts as functional. In short, it runs like this: as §2
Assay [7] is described as follows: In vitro growth inhibition of human ovarian carcinoma cell line, IGROV with over expressed folate receptors. It is filed as functional. A digest of the protocol: as §1
A short description of assay [8]: In vitro growth inhibition of human ovarian carcinoma cell line, IGROV with over expressed folate receptors in folate deficient medium. It is filed as functional. In short, it runs like this:
as §2

For assay [9], the system named is A498. Description: In vitro growth inhibition of human kidney carcinoma cell line, A498 with low levels of folate receptors in folate deficient medium. It is filed as functional, cell-based. A digest of the protocol:
as §2

For `CCCNP(=O)(OCc1ccc([N+](=O)[O-])o1)N(CCCl)CCCl` (stereo unspecified), the IC50 came out at 0.45 µM in the assay with MIA PaCa-2; 2.3 µM in the assay on PC-3; 1.4 µM in the assay with A498 [1]; 0.72 µM in the assay with UMUC3; 17 µM with HT-29; 1.9 µM with A549 [2]. In [3], this compound yielded an IC50 of 1.9 µM.

`NC(CCCCNP(=O)(OCc1ccc([N+](=O)[O-])o1)N(CCCl)CCCl)C(=O)O` (stereo unspecified): the concentration for half-maximal inhibition (IC50) in the assay on MIA PaCa-2 is 2.4 µM; in the assay with PC-3, 21 µM; with A498 [1] it was 26 µM; in the assay on UMUC3 it was 0.62 µM; with HT-29, 20 µM; in the assay on A549 [2] it was 41 µM. The same compound gave an IC50 in [3] of 16 µM.

Take `Nc1nc(O)c2nc(CNc3ccc(C(=O)NC(CCCCNP(=O)(OCc4ccc([N+](=O)[O-])o4)N(CCBr)CCBr)C(=O)O)cc3)cnc2n1` (stereo unspecified): the IC50 turned out to be 8 µM in [4]; 16 µM with MIA PaCa-2; 23 µM in the assay on A549 [5]; 11 µM in the assay with PC-3; 11 µM in the assay on A498 [1]; 5.2 µM with UMUC3. Also, the IC50 with HT-29 was 0.3 µM; in the assay with A549 [2], 11 µM; in assay [6] it was 3.6 µM; in assay [7], 0.83 µM; in assay [8] it was 0.57 µM; in the assay on A498 [9], 19 µM.
